ChEMBL document CHEMBL1132620, “Piperazine imidazo[1,5-a]quinoxaline ureas as high-affinity GABAA ligands of dual functionality” (J Med Chem, 1999)
pKi: −log10 of the molar value. Calls of active or inactive are those of the source. No cut-off for these calls is given here.

Assays:
[1] = Oral bioavailability in rats at a dose of 5.22 mg/kg; type: ADME, organism-based; settings: rat, in vivo
[2] = Total plasma clearance after iv dose of 5.10 mg/kg in rats; type: ADME, organism-based; set-up: dose 5.1 mg/kg, route intravenous; settings: rat, 5.1 mg/kg, read-out: Clp (converted)
Rattus norvegicus [3] = assay: Geller-cook activity was determined using wilcoxon signed rank test on punished schedule at dose 3 mg/kg in rats; type: functional
Procedure, shortened: (§1)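 Geller–Cook conflict schedule with punished and nonpunished response rates recorded per treatment; 6 animals per dose, controls 12–17; each dose compared to its own control by Wilcoxon signed rank test, p < 0.05.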

Rattus norvegicus [4] = assay: In vivo efficacy evaluated for ability to antagonize metrazole induced clonic convulsions in rat after ip injection; type: functional
[5] = Time at which Cmax was reached was determined after po dose of 5.22 mg/kg of compound in rats; type: ADME, organism-based; set-up: dose 5.22 mg/kg, route oral; settings: rat, in vivo
Procedure, shortened: (§2)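 Male Sprague–Dawley rats dosed orally with compound in a solution formulation, n = 3–4 per compound; serum drug concentrations measured over time, lower limit of quantitation 50 ng/mL. Tmax reported as the range of observed values across animals.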

Mus musculus [6] = assay: In vivo efficacy is evaluated by percent control of cerebellar GMP levels in (drug+stress) treated mice/mice under stress; type: functional; set-up: concentration or dose not given beside the values
Procedure, shortened: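 Male CF-1 mice given drug orally in vehicle 122 before electric footshock stress, controls given vehicle (1 mL/100 g); killed 30 min after treatment; cerebellum homogenized in 1% perchloric acid, iced 30 min, boiled 5 min, spun 17000g 20 min; supernatant cGMP by radioimmunoassay, expressed as % of stress control.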

Rattus norvegicus [7] = assay: Mean number of shocks produced by the compound in rats at a dose of 3 mg/kg was determined by vogel's punished licking assay; type: functional
Procedure, shortened: (§3)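 Vogel punished licking test in rats; number of shocks accepted recorded per dose group (n 6–10); each dose compared with the 0 mg/kg group of the same experiment by Wilcoxon rank sum test.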

Rattus norvegicus [8] = assay: Geller-cook activity was determined using wilcoxon signed rank test on punished schedule at dose 1 mg/kg in rats; type: functional; procedure, shortened: as §1
[9] = Half-life after po dose of 5.22 mg/kg in rats; type: ADME, organism-based; set-up: dose 5.22 mg/kg, route oral; settings: rat, in vivo
[10] = Area under curve was determined for the compound after iv dose of 5.10 mg/kg in rats; type: ADME, organism-based; set-up: dose 5.1 mg/kg, route intravenous; settings: rat, in vivo, 5.1 mg/kg
Rattus norvegicus [11] = assay: Geller-cook activity was determined using wilcoxon signed rank test on non punished schedule at dose 3 mg/kg in rats; type: functional; procedure, shortened: as §1
Mus musculus [12] = organism: Mus musculus; assay: Ability to antagonize the muscle relaxation effect in mice caused by a benzodiazepine full agonist, triazolam.; type: functional
Procedure, shortened: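 Muscle relaxation induced by triazolam; test compound and triazolam given separately, traction scored 30 min after dosing; ED50 for blocking the relaxant effect.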

[13] = Half-life after iv dose of 5.10 mg/kg in rats; type: ADME, organism-based; set-up: dose 5.1 mg/kg, route intravenous; settings: rat, in vivo, 5.1 mg/kg
Rattus norvegicus [14] = assay: Mean number of shocks produced by the compound in rats at a dose of 10 mg/kg was determined by vogel's punished licking assay; type: functional; procedure, shortened: as §3
[15] = Maximum serum concentration after po dose of 5.22 mg/kg in rats; type: ADME, organism-based; set-up: dose 5.22 mg/kg, route oral; settings: rat
[16] = biological target: T1, GABA-A receptor; alpha-1/beta-2/gamma-2 (Homo sapiens) (UniProt P14867+P47870+P18507); assay: (§4) In vitro GABA-mediated chloride current in A293 cells expressing GABA-A benzodiazepine receptor alpha-1-beta-2-gamma-2 subunits at 5 uM; type: functional, cell-based; settings: HEK293
[17] = biological target: T2, GABA-A receptor; anion channel (Rattus norvegicus) (UniProt O09028+P15431+P18506+P18508+P19969+P20236+P23574+P23576+P28471+P28473+P30191+P62813+P63079+P63138+Q91ZM7+Q9ES14); assay: Shift in [35S]TBPS binding to GABA-A Benzodiazepine receptor of rat brain membrane
[18] = Area under curve was determined for the compound after po dose of 5.22 mg/kg in rats; type: ADME, organism-based; set-up: dose 5.22 mg/kg, route oral; settings: rat, in vivo
[19] = biological target: T2, GABA-A receptor; anion channel (Rattus norvegicus); assay: (§5) Displacement of [3H]flunitrazepam from GABA-A benzodiazepine receptor of rat cortical membranes; type: cell membranes; set-up: concentration or dose not given beside the values; settings: Membrane, concentration not given here
Procedure, shortened: (§6)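 Rat membranes incubated 60 min at 4 °C with [3H]flunitrazepam, 50 µg membrane protein and graded test drug in 200 µL containing NaCl, 10 mM Hepes/Tris pH 7.4 and 1 mM MgCl2; bound ligand separated by rapid filtration on GF/B; mean affinity, SE ≤10% of mean.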

[20] = biological target: T1, GABA-A receptor; alpha-1/beta-2/gamma-2 (Homo sapiens); assay: as §4; type: functional, cell-based; settings: HEK293; remark: listed apart in the source
[21] = biological target: GABA-A receptor; anion channel; assay: as §5; type: cell membranes, Membrane; procedure, shortened: as §6
[22] = biological target: GABA A receptor alpha-3/beta-2/gamma-2 (Homo sapiens) (UniProt P47870+P18507+P34903); assay: In vitro GABA-mediated chloride current in A293 cells expressing GABA-A benzodiazepine receptor alpha-3-beta-2-gamma-2 subunits at 5 uM; type: functional, cell-based; settings: HEK293
Mus musculus [23] = assay: In vivo acute electroshock physical dependence activity in mice; Active; type: functional, organism-based
Rattus norvegicus [24] = assay: Mean number of shocks produced by the compound in rats at a dose of 0 mg/kg was determined by vogel's punished licking assay; type: functional; procedure, shortened: as §3
Rattus norvegicus [25] = assay: Mean number of shocks produced by the compound in rats at a dose of 0.3 mg/kg was determined by vogel's punished licking assay; type: functional; procedure, shortened: as §3
Rattus norvegicus [26] = assay: Mean number of shocks produced by CDPZ in rats at a dose of 12 mg/kg was determined by vogel's punished licking assay; type: functional; procedure, shortened: as §3
Rattus norvegicus [27] = assay: Geller-cook activity was determined using wilcoxon signed rank test on non punished schedule at dose 1 mg/kg in rats; type: functional; procedure, shortened: as §1
Rattus norvegicus [28] = assay: Mean number of shocks produced by the compound in rats at a dose of 1 mg/kg was determined by vogel's punished licking assay; type: functional; procedure, shortened: as §3
[29] = Maximum serum concentration was determined for the compound after po dose of 5.01 mg/kg in rats; type: ADME, organism-based; set-up: dose 5.01 mg/kg, route oral; settings: rat
[30] = Area under curve was determined for the compound after po dose of 5.01 mg/kg in rats; type: ADME, organism-based; set-up: dose 5.01 mg/kg, route oral; settings: rat, in vivo
[31] = Time at which Cmax was reached was determined for the compound after po dose of 5.01 mg/kg in rats; type: ADME, organism-based; set-up: dose 5.01 mg/kg, route oral; settings: rat, in vivo; procedure, shortened: as §2
[32] = Total plasma clearance Clp was determined for the compound after iv dose of 5.06 mg/kg in rats; type: ADME, organism-based; set-up: dose 5.06 mg/kg, route intravenous; settings: rat, read-out: Clp (converted)
[33] = Half-life after po dose of 5.01 mg/kg in rats; type: ADME, organism-based; set-up: dose 5.01 mg/kg, route oral; settings: rat, in vivo
Mus musculus [34] = assay: In vivo acute electroshock physical dependence activity in mice; Inactive; type: functional, organism-based
[35] = Oral bioavailability at a dose of 5.01 mg/kg in rats; type: ADME, organism-based; settings: rat, in vivo
[36] = Area under curve was determined for the compound after iv dose of 5.06 in rats; type: ADME, organism-based; settings: rat, in vivo
[37] = Half-life after iv dose of 5.06 mg/kg in rats; type: ADME, organism-based; set-up: dose 5.06 mg/kg, route intravenous; settings: rat, in vivo

Row | SMILES | ED50 (Rattus norvegicus [4]) [mg/kg] | Control (Mus musculus [6]) [%] | Mean no. of shocks (Rattus norvegicus [7]) | ED50 (Mus musculus [12]) [mg/kg] | Mean no. of shocks (Rattus norvegicus [14]) | Change in Cl- current [16] | Shift [17] | inhibition [19] [%] | Change in Cl- current [20] | pKi [21] | Mean no. of shocks (Rattus norvegicus [24]) | Mean no. of shocks (Rattus norvegicus [25]) | Mean no. of shocks (Rattus norvegicus [26]) | Mean no. of shocks (Rattus norvegicus [28]) | other results
1 | CCCC(=O)O.C[C@@H]1CN(C(=O)N2Cc3c(C(=O)OC(C)(C)C)ncn3-c3ccc(Cl)cc32)C[C@H](C)N1 | 3.7 | 64 | 5.7 | > 30 | 12 | 0.3 | 0.48 | 71 | 0.85 | 8.49 | 3.8 | 5.3 | 19 | 3.1 | bioavailability [1]: 101%; clearance [2]: 25.2 mL/min/kg; Gellar cook activity (Rattus norvegicus [3]): 27; Tmax [5]: 0.5 h; Gellar cook activity (Rattus norvegicus [8]): 46; half-life [9]: 1.8 h; AUC [10]: 3540 ng·h/mL; Gellar cook activity (Rattus norvegicus [11]): 43; half-life [13]: 1.2 h; Cmax [15]: 1170 ng/mL; AUC [18]: 3570 ng·h/mL; Change in Cl- current [22]: 0.54; Acute electroshock activity (Mus musculus [23]): Active; Gellar cook activity (Rattus norvegicus [27]): 47
2 | C[C@H]1CN(C(=O)N2Cc3c(C(=O)OC(C)(C)C)ncn3-c3ccc(Cl)cc32)C[C@H](C)N1 | 7.4 | 69 | 5.6 | > 30 | 8.8 | 0.4 | 0.37 | 45 | 1.05 | 7.78 | 3.3 | 3.9 | 14.8 | 5.2 | Cmax [29]: 660 ng/mL; AUC [30]: 2620 ng·h/mL; Tmax [31]: 0.25 h; clearance [32]: 17.8 mL/min/kg; half-life [33]: 2.4 h; Acute electroshock activity (Mus musculus [34]): inactive; bioavailability [35]: 54%; AUC [36]: 5010 ng·h/mL; half-life [37]: 1.5 h
